# Reference: publication PMC12198371 (Nature Communications, 2025)
# pKd, pKi: −log10 of the molar value. Positions of bridges follow the written chain, without caps; N, C: chain ends. Residues, ends and D or L forms follow the SMILES beside them. No end group written: not given here.
# Assays:
# [1] = target: α-chymotrypsin (PT5) (Bos taurus, UniProt P00766); test: Yeast surface display titration; assay type: binding, bovine
# [2] = target: streptavidin (PT2) (Streptomyces avidinii, UniProt P22629); test: Yeast surface display titration; assay type: binding
# Chain of streptavidin (PT2) (P22629 37-163 limits assumed): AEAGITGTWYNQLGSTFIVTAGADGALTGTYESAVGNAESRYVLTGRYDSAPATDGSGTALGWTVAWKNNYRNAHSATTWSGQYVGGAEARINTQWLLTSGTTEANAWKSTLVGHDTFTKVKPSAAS
# [3] = target: carbonic anhydrase (PT4) (Bos taurus, UniProt P00921); test: Yeast surface display titration; assay type: binding, bovine; details: ratio of KDapp values
# Chain of carbonic anhydrase (PT4) (P00921 whole entry): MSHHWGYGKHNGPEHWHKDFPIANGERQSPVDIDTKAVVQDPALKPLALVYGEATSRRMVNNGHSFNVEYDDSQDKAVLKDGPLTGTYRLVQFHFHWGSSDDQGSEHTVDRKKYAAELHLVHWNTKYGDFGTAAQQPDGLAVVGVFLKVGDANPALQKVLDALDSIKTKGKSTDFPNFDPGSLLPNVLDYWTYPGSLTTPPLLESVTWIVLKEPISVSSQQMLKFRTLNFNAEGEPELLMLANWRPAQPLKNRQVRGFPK
# [4] = target: bovine α-chymotrypsin (PT5) (Bos taurus, UniProt P00766); test: Residual enzyme activity, chromogenic substrate; assay type: biochemical
# [5] = target: α-chymotrypsin; details: natural inhibitor, Fig. 9d; cited from earlier work
# [6] = system: strep-tactin (PH2.1); test: Yeast surface display titration, specificity; assay type: binding; details: from KDapp values
# [7] = target: T1, aldolase (PT1) (Oryctolagus cuniculus, UniProt P00883); test: Surface plasmon resonance; assay type: binding, rabbit; details: PT1 (tetrameric), 600 pM vs 326 nM
# T1 sequence (P00883 1-364): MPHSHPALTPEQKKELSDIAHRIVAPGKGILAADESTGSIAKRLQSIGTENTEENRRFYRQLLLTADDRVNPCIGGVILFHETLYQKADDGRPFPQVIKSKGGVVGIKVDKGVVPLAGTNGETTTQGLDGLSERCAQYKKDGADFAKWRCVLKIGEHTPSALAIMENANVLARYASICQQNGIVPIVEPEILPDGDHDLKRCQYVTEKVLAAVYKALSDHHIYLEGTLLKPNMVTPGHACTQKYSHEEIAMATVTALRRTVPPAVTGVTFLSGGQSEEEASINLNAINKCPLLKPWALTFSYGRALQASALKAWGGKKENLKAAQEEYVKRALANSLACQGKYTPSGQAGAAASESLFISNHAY
# Method in brief: (§1)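 Targets were amine-coupled with EDC/NHS, then ethanolamine pH 8.5. PT1 was coupled at 200 µg/mL and PT5 at 30 µg/mL, both in 10 mM NaAc pH 5.2. PT3 was coupled at 10 µg/mL in 10 mM NaAc pH 4.5. Two-fold dilutions of chemically synthesised peptide were run in PBS pH 7.4 with 0.005% Tween-20 and 2% DMSO, at 25 °C and 30 µL/min. KD, kon and koff were recorded.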
# [8] = target: T1, aldolase (PT1); test: Yeast surface display titration; assay type: binding, rabbit
# [9] = target: carbapenemase GES-5 (PT3) (Klebsiella pneumoniae, UniProt Q09HD0); test: Surface plasmon resonance; assay type: binding; details: soluble chemically synthesised isomers of MP3.2
# Chain of carbapenemase GES-5 (PT3) (Q09HD0 19-287): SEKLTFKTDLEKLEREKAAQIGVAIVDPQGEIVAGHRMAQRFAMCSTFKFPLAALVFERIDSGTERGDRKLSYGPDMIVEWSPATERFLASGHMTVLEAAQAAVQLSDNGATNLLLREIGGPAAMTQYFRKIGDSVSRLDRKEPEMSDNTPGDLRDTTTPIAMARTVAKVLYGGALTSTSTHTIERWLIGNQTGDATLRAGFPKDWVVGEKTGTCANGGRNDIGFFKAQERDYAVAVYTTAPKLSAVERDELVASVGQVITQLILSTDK
# Method in brief: as §1
compound,measurement,setting,value
ACCYRIYCPCSG (also: bicyclic or more (positions not given here)) [MP5.3],tighter binding to PT5 than MP5.5,[1]; ratio of KDapp values,3 fold
CC[C@H](C)[C@@H]1NC(=O)[C@H](C(C)C)NC(=O)[C@H](Cc2ccc(O)cc2)NC(=O)[C@H](Cc2ccccc2)NC(=O)[C@H](CCC(N)=O)NC(=O)[C@@H]2CCCN2C(=O)[C@H](Cc2c[nH]cn2)NC(=O)[C@H](Cc2ccc(O)cc2)NC(=O)[C@H](Cc2c[nH]cn2)NC(=O)[C@@H](NC(=O)[C@H](C)N)CSSC[C@@H](C(=O)N[C@@H](CO)C(=O)NCC(N)=O)NC1=O [MP2.2] (H-ACHYHPQFYVICSG-NH2; disulfide 2-12),tighter binding to PT2 than MP2.5,[2]; ratio of KDapp values,3 fold
ACLVGPYYMLDCSG (disulfide 2-12 (inferred)) [MP4.1],higher binding affinity for PT4 than MP4.4,[3],16 fold
same,tighter binding to PT4 than MP4.2,[3],4 fold
same,tighter binding to PT4 than MP4.3,[3],9 fold
"CC[C@H](C)[C@H](NC(=O)[C@@H](NC(=O)CNC(=O)[C@H](CCCNC(=N)N)NC(=O)[C@H](CC(C)C)NC(=O)[C@@H]1CSSC[C@H](NC(=O)[C@H](C)N)C(=O)N[C@@H](C)C(=O)N[C@@H](Cc2c[nH]c3ccccc23)C(=O)N1)[C@@H](C)O)C(=O)N[C@H]1CSSC[C@@H](C(=O)N[C@@H](CO)C(=O)NCC(N)=O)NC1=O [MP5.4.2] (H-ACAWCLRGTICCSG-NH2; disulfide 2-5, 11-12)",pKi,[4],7.95
"H-TVLRGCWTFSFPPKPCI-NH2 [HECI, reference compound]",pKi,[5],5.41
ACIMVHYDRVECSG (disulfide 2-12 (inferred)) [MP2.3],tighter binding to PH2.1 than to PT2,[6],~2 fold
CC(C)C[C@@H]1NC(=O)[C@H](C(C)C)NC(=O)[C@H](CCC(=O)O)NC(=O)[C@@H](NC(=O)[C@H](C)N)CSSC[C@@H](C(=O)N[C@@H](CO)C(=O)NCC(N)=O)NC(=O)CNC(=O)[C@H]([C@@H](C)O)NC(=O)[C@H](Cc2c[nH]c3ccccc23)NC(=O)[C@H](CC(=O)O)NC(=O)[C@H](Cc2ccc(O)cc2)NC(=O)[C@H](CO)NC1=O [MP1.1] (H-ACEVLSYDWTGCSG-NH2; disulfide 2-12),discrepancy between KD by yeast surface titration and by SPR,[7],~ 500 fold
same,pKd,[8],9.22
CC[C@H](C)[C@@H]1NC(=O)[C@H](Cc2c[nH]c3ccccc23)NC(=O)[C@H]([C@@H](C)O)NC(=O)[C@H](Cc2c[nH]c3ccccc23)NC(=O)[C@H](CC(=O)O)NC(=O)[C@H](CCCNC(=N)N)NC(=O)[C@@H](NC(=O)[C@H](C)N)CSSC[C@@H](C(=O)N[C@@H](CO)C(=O)NCC(N)=O)NC(=O)[C@H](CCC(N)=O)NC1=O [MP5.1] (H-ACRDWTWIQCSG-NH2; disulfide 2-10),higher binding affinity to PT5 than MP5.2,[1]; ratio of KDapp values,2 fold
same,tighter binding to PT5 than MP5.5,[1]; ratio of KDapp values,5 fold
"CC[C@H](C)[C@@H]1NC(=O)[C@H]([C@@H](C)O)NC(=O)CNC(=O)[C@H](CCCNC(=N)N)NC(=O)[C@H](CC(C)C)NC(=O)[C@@H]2CSSC[C@@H](C(=O)N[C@@H](CO)C(=O)NCC(N)=O)NC(=O)[C@H](CSSC[C@H](NC(=O)[C@H](C)N)C(=O)N[C@@H](C)C(=O)N[C@@H](Cc3c[nH]c4ccccc34)C(=O)N2)NC1=O [MP5.4.1] (H-ACAWCLRGTICCSG-NH2; disulfide 2-11, 5-12)",pKi,[4],7.29
"MP3.2.1: chemically synthesised ‘two rings’ isomer of MP3.2 (ACRYICLSFRHCGWFCSG-NH2; disulfide 2-12, 6-16; N-terminus assumed; SMILES CC[C@H](C)[C@@H]1NC(=O)[C@H](Cc2ccc(O)cc2)NC(=O)[C@H](CCCNC(=N)N)NC(=O)[C@@H](NC(=O)[C@H](C)N)CSSC[C@@H]2NC(=O)[C@H](Cc3c[nH]cn3)NC(=O)[C@H](CCCNC(=N)N)NC(=O)[C@H](Cc3ccccc3)NC(=O)[C@H](CO)NC(=O)[C@H](CC(C)C)NC(=O)[C@H](CSSC[C@@H](C(=O)N[C@@H](CO)C(=O)NCC(N)=O)NC(=O)[C@H](Cc3ccccc3)NC(=O)[C@H](Cc3c[nH]c4ccccc34)NC(=O)CNC2=O)NC1=O)","interaction with immobilised PT3 (SPR), in words",[9],no or very weak interactions
ACHYHPQFYMRCSG (disulfide 2-12 (inferred)) [MP2.6],tighter binding to PT2 than MP2.4,[2]; ratio of KDapp values,6 fold
same,pKd,"[2]; read-out: KDapp, yeast-displayed peptide vs soluble PT2, text value",9.52 to 9.70
ACSMCHPQGDFCYWACSG (also: bicyclic or more (positions not given here)) [MP2.1],tighter binding to PH2.1 than to PT2,[6],~ 10 fold
"MP3.2.2: chemically synthesised ‘two rings’ isomer of MP3.2 (ACRYICLSFRHCGWFCSG-NH2; disulfide 12-16, 2-6; N-terminus assumed; SMILES CC[C@H](C)[C@@H]1NC(=O)[C@H](Cc2ccc(O)cc2)NC(=O)[C@H](CCCNC(=N)N)NC(=O)[C@@H](NC(=O)[C@H](C)N)CSSC[C@@H](C(=O)N[C@@H](CC(C)C)C(=O)N[C@@H](CO)C(=O)N[C@@H](Cc2ccccc2)C(=O)N[C@@H](CCCNC(=N)N)C(=O)N[C@@H](Cc2c[nH]cn2)C(=O)N[C@H]2CSSC[C@@H](C(=O)N[C@@H](CO)C(=O)NCC(N)=O)NC(=O)[C@H](Cc3ccccc3)NC(=O)[C@H](Cc3c[nH]c4ccccc34)NC(=O)CNC2=O)NC1=O)","interaction with immobilised PT3 (SPR), in words",[9],no or very weak interactions
ACAWCLRGTICCSG (also: bicyclic or more (positions not given here)) [MP5.4],tighter binding to PT5 than MP5.5,[1]; ratio of KDapp values,46 fold
same,pKd,"[1]; read-out: KDapp, yeast-displayed peptide vs soluble PT5, text value",9.70
